{"source": "ChEMBL document CHEMBL1128292", "about": "“Discovery of a novel series of orally active non-peptide endothelin-A (ETA) receptor-selective antagonists” (J Med Chem, 1995)", "key": {"Endothelin-1 receptor": {"molecular_target": "T1, Endothelin-1 receptor (Homo sapiens, UniProt P25101)", "T1 sequence (P25101 whole entry)": "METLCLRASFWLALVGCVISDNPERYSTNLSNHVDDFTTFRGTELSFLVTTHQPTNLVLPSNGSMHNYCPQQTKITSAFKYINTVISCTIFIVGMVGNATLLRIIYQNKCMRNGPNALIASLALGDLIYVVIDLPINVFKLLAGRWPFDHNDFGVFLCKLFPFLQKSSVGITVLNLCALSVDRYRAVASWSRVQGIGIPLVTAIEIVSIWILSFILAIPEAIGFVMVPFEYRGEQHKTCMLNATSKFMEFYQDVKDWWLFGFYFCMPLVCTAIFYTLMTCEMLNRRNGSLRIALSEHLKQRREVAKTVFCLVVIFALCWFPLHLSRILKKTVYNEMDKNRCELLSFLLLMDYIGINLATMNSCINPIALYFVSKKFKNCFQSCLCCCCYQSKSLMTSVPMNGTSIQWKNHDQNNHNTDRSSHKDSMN", "assay": "Antagonistic activity against human Endothelin A receptor expressed in LtK", "assay_type": "functional"}, "[1]": {"molecular_target": "T2, Endothelin receptor type B (Rattus norvegicus, UniProt P21451)", "T2 sequence (P21451 whole entry)": "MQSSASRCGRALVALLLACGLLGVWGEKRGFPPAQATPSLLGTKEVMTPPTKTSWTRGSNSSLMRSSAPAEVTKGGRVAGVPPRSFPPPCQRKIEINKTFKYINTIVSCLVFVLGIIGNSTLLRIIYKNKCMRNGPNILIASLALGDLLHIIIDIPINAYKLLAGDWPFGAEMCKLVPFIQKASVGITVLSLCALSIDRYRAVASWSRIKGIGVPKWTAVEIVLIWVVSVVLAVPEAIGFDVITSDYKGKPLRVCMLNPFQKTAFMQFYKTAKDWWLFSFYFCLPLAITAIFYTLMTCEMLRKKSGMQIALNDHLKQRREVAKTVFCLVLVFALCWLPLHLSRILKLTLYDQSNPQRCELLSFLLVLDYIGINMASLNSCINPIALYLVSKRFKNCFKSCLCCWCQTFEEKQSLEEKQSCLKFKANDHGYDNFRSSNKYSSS", "assay": "Tested for antagonistic activity against Endothelin B receptor in the rat cerebellum.", "assay_type": "functional, tissue-based"}, "[2]": {"molecular_target": "T3, Endothelin receptor type B (Homo sapiens, UniProt P24530)", "T3 sequence (P24530 whole entry)": "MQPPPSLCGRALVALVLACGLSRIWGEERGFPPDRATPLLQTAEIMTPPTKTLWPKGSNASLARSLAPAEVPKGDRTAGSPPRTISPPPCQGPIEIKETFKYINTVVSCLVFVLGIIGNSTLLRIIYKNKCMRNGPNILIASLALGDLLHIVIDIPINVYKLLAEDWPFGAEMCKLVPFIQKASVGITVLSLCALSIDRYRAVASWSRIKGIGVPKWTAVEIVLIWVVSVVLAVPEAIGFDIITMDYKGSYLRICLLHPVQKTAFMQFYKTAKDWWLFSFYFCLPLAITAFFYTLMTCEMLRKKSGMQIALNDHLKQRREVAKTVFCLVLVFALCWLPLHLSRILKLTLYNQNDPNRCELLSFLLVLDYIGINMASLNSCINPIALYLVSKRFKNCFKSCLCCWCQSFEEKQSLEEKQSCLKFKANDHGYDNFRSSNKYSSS", "assay": "Tested for antagonistic activity against Endothelin B receptor in the humans (CHO expressed).", "assay_type": "functional", "outline": "(§1)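 Membranes from cultured CHO-K1 cells expressing cloned human ETB receptor, incubated with [125I]ET-3 alone or with increasing unlabelled ligand concentrations, 37 °C, 2 h. Filtration separated bound from free ligand; gamma counting. Nonspecific binding measured with 100 nM unlabelled ET-3. One-site nonlinear least-squares fit of specific binding. IC50 from single competition experiments, triplicate points.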"}, "[3]": {"molecular_target": "T3, Endothelin receptor type B", "assay": "Tested for antagonistic activity against Endothelin B receptor in human (CHO expressed).", "assay_type": "functional", "outline": "as §1"}}}
{"smiles": "COc1ccc(C2(O)OC(=O)C(c3ccc4c(c3)OCO4)=C2Cc2ccc(C)cc2)cc1", "note": "(stereo unspecified)", "values": [{"measurement": "IC50", "setting": "Endothelin-1 receptor", "result": 51, "unit": "nM"}, {"measurement": "IC50", "setting": "[1]", "result": 4.5, "unit": "µM"}, {"measurement": "IC50", "setting": "[2]", "result": 390, "unit": "nM"}]}
{"smiles": "COc1ccc(C2(O)OC(=O)C(c3ccc4c(c3)OCO4)=C2Cc2ccccc2)cc1C", "note": "(stereo unspecified)", "values": [{"measurement": "IC50", "setting": "Endothelin-1 receptor", "result": 12, "unit": "nM"}, {"measurement": "IC50", "setting": "[2]", "result": 1750, "unit": "nM"}]}
{"smiles": "COc1ccc(CC2=C(c3ccc(Cl)cc3)C(=O)OC2(O)c2ccc(OC)cc2)cc1", "note": "(stereo unspecified)", "values": [{"measurement": "IC50", "setting": "[2]", "result": "> 2500", "unit": "nM"}]}
{"smiles": "COc1ccc(C2(O)OC(=O)C(c3ccc4c(c3)OCO4)=C2Cc2ccc(Cl)cc2)cc1", "note": "(stereo unspecified)", "values": [{"measurement": "IC50", "setting": "[2]", "result": "> 2500", "unit": "nM"}]}
{"smiles": "COc1ccc(CC2=C(c3ccccc3)C(=O)OC2(O)c2ccc(OC)cc2)cc1", "note": "(stereo unspecified)", "values": [{"measurement": "IC50", "setting": "[2]", "result": "> 2500", "unit": "nM"}]}
{"smiles": "COc1ccc(C2(O)OC(=O)C(c3ccc4c(c3)OCO4)=C2Cc2ccc(OC)c(C)c2)cc1", "note": "(stereo unspecified)", "values": [{"measurement": "IC50", "setting": "Endothelin-1 receptor", "result": 2.4, "unit": "nM"}, {"measurement": "IC50", "setting": "[2]", "result": 1140, "unit": "nM"}]}
{"smiles": "COc1ccc(CC2=C(c3ccc(C)cc3)C(=O)OC2(O)c2ccc(OC)cc2)cc1", "note": "(stereo unspecified)", "values": [{"measurement": "IC50", "setting": "[2]", "result": "> 2700", "unit": "nM"}]}
{"smiles": "COc1ccc(CC2=C(c3ccc(Cl)c(Cl)c3)C(=O)OC2(O)c2ccc(OC)cc2)cc1", "note": "(stereo unspecified)", "values": [{"measurement": "IC50", "setting": "Endothelin-1 receptor", "result": 170, "unit": "nM"}, {"measurement": "IC50", "setting": "[2]", "result": "> 2500", "unit": "nM"}]}
{"smiles": "COc1ccc(CC2=C(c3ccc4c(c3)OCO4)C(=O)OC2(O)c2ccc(OC)cc2)cc1", "note": "(stereo unspecified)", "values": [{"measurement": "IC50", "setting": "[2]", "result": 1550, "unit": "nM"}]}
{"smiles": "O=C1OC(O)(c2ccccc2)C(Cc2ccccc2)=C1c1ccc2c(c1)OCO2", "note": "(stereo unspecified)", "values": [{"measurement": "IC50", "setting": "[3]", "result": 30, "unit": "µM"}, {"measurement": "IC50", "setting": "[1]", "result": 22, "unit": "µM"}]}
{"smiles": "COc1ccc(CC2=C(c3ccc(OC)cc3)C(=O)OC2(O)c2ccc(OC)cc2)cc1", "note": "(stereo unspecified)", "values": [{"measurement": "IC50", "setting": "[2]", "result": "> 2500", "unit": "nM"}]}
{"smiles": "O=C1OC(O)(c2ccc(Cl)cc2)C(Cc2ccccc2)=C1c1ccc2c(c1)OCO2", "note": "(stereo unspecified)", "values": [{"measurement": "IC50", "setting": "[1]", "result": 5.2, "unit": "µM"}, {"measurement": "IC50", "setting": "[2]", "result": 27000, "unit": "nM"}]}
{"smiles": "Cc1ccc(C2(O)OC(=O)C(c3ccc4c(c3)OCO4)=C2Cc2ccccc2)cc1", "note": "(stereo unspecified)", "values": [{"measurement": "IC50", "setting": "[3]", "result": "> 25", "unit": "µM"}, {"measurement": "IC50", "setting": "[1]", "result": 4.5, "unit": "µM"}]}
{"smiles": "O=C1OC(O)(c2ccc(Cl)c(Cl)c2)C(Cc2ccccc2)=C1c1ccc2c(c1)OCO2", "note": "(stereo unspecified)", "values": [{"measurement": "IC50", "setting": "[2]", "result": "> 25000", "unit": "nM"}]}
{"smiles": "COc1ccc(C2(O)OC(=O)C(c3ccc4c(c3)OCO4)=C2Cc2ccccc2)cc1", "note": "(stereo unspecified) [PD-155080]", "values": [{"measurement": "IC50", "setting": "[3]", "result": 4.55, "unit": "µM"}, {"measurement": "IC50", "setting": "[1]", "result": 0.5, "unit": "µM"}]}
{"smiles": "COc1ccc(C(=O)/C(Cc2cc(OC)c(OC)c(OC)c2)=C(\\C(=O)O)c2ccc3c(c2)OCO3)cc1", "note": "[PD-156707 SODIUM]", "values": [{"measurement": "IC50", "setting": "Endothelin-1 receptor", "result": 0.31, "unit": "nM"}, {"measurement": "IC50", "setting": "[2]", "result": 417, "unit": "nM"}]}
